# Experimental data reported in PubChem BioAssay AID504382 (The Scripps Research Institute Molecular Screening Center, 2011).
# In all, about 2,500 compounds went through this assay and about 460 (18%) were called active. Only a sample is shown. A number with no mark means an inactive call.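 Rule for the calls: active = mean activation above a cutoff of low control average plus 3 SD from the earlier screen (cut at about 12% in these data); inactive = the rest.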
# Assay: IANBD-channel fluorescence artefacts in buffer – biochemical, artefact control for cardiac RTF calcium sensitizer project, confirmation (AID 504382)
# Settings: IANBD fluorescence interference counterscreen, EC20 Ca2+, at 7.2 µM, hits give high values
# Summary of the method: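 Doses – one dose of 7.2 µM, 0.7% DMSO · Buffer or medium – MOPS/KCl/MgCl2/EGTA/NTA/DTT buffer, pH 7.2 · Probe or stimulus – Ca2+ fixed at EC20, 0.472 mM · Measured by – fluorescence intensity, excitation 480 nm, emission 540 nm · Read-out – fluorescence interference versus control range · Timing – 15 min compound exposure at 25 °C · Replication – triplicate wells per compound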
row,SMILES,fluorescence artifact activation
1,CCOc1ccc(N2C(=O)NC(=O)/C(=C\c3ccc(N4CCCCC4)o3)C2=O)cc1,51.4% (active)
2,CCCc1cc(=O)oc2cc(OCC(=O)N3C[C@H]4C[C@@H](C3)c3cccc(=O)n3C4)ccc12,36.4% (active)
3,O=Cc1c(C(=O)O)n(Cc2ccc(Cl)cc2)c2ccccc12,0.14%
4,Cc1ccc(/C=C2/Sc3ccc(C(=O)N4CCC5(CC4)OCCO5)cc3NC2=O)cc1,38.7% (active)
5,Nc1ccc2ccc3cccc[n+]3c2c1,0.21%
6,Cc1ccc(-n2c(O)c(C=NCC3CCCO3)c(=O)[nH]c2=O)c(C)c1 (configuration not stated),0.07%
7,CCN(CC)C(=O)c1ccc(NC(=O)COc2ccc([N+](=O)[O-])cc2Cl)cc1,0.19%
8,COCCNC(=O)c1c(N)n(Cc2ccco2)c2nc3ccccc3nc12,1.48%
9,O=C1NC(=O)N(c2ccc3c(c2)OCO3)C(=O)/C1=C\c1ccc(N2CCCCC2)o1,0.37%
10,CN1CCc2cc3c(c4c2C1Cc1ccccc1-4)OCO3 (configuration not stated),0.18%
11,C=Cn1ccnc1P(=S)(c1nccn1C=C)c1nccn1C=C,6.72%
12,CCOP(=O)(Cc1cc(C#N)oc1C)OCC,0.13%
13,CCOC(=O)c1ccccc1C(=O)OCC,1510% (active)
14,Cc1cccc(N2C(=O)/C(=C/c3ccc(N4CCN(C)CC4)o3)C(=O)NC2=S)c1C,0.2%
15,COC(=O)C1=C(c2cccc(C#N)c2)C[C@@H]2CC[C@H]1N2C(=O)N1CCOCC1,1.36%
16,CCN1C[C@]2(CO)CC[C@H](OC)[C@@]34C5C[C@H]6[C@H](OC)C5[C@](O)(C[C@H]6OC)[C@@H](C(OC)C23)[C@@H]14 (some centres not stated),2.26%
17,Cn1c(O)c(/C=C/C=Nc2ccccc2)c(=O)n(C)c1=S,5.68%
18,COCCOC(=O)c1c(N)n(Cc2ccco2)c2nc3ccccc3nc12,-0.01%
19,CCN(CC)c1ccc(/C=C/[N+](=O)[O-])cc1,3.43%

row,SMILES,fluorescence artifact activation
1,Cn1cc(C=C(C#N)C#N)c2ccccc21,20% (active)
2,CN1CCN(c2ccc(/C=C3\C(=O)NC(=S)N(c4cccc(Br)c4)C3=O)o2)CC1,-0.01%
3,CN1C(=O)/C(=C\c2ccc(N3CCCCC3)o2)C(=O)NC1=S,0.13%
4,Cn1c(O)c(/C=C/C=Nc2ccccc2)c(=O)n(C)c1=O,-0.08%
5,CCN(CC)c1ccc(/C=C2\C(=O)NC(=S)N(C)C2=O)o1,7.26%
6,COC(=O)C1=C(c2cccc(OC)c2OC)C[C@@H]2CC[C@H]1N2C(=O)NCCCOC(C)C,0.79%
7,CCCCn1c(O)c(C(=O)/C=C/c2c[nH]c3ccccc23)c(=O)[nH]c1=O,3%
8,C=CCN1C(=O)/C(=C\c2ccc(N3CCOCC3)o2)C(=O)NC1=S,0.23%
9,Cc1cc(N2CCCC2)ccc1C=C(C#N)C#N,17.8% (active)
10,C=CCN1C(=O)/C(=C/c2ccc(N3CCOCC3)o2)C(=O)NC1=S,5.89%
11,COc1cc(/C=C2/C(=O)NC(=O)N(c3ccc(C)cc3)C2=O)cc(OC)c1OC,0.06%
12,NC(=O)c1c(NC(=O)c2ccc(S(=O)(=O)N(CCCl)CCCl)cc2)sc2c1CCCCC2,0.08%
13,COc1ccc2c3c([nH]c2c1)C(C)=NCC3,0.04%
14,O=C(O)C1=CC2c3ccccc3C1c1ccccc12,0.01%
15,C=CCn1c(O)c(C=NC2CCN(Cc3ccccc3)CC2)c(=O)[nH]c1=O,-0.06%
16,N#CC(C#N)=Cc1ccc(-c2ccccc2F)o1,6.89%
17,CN1C(=O)C(=Cc2sc(=O)n(-c3ccccc3)c2N2CCCCC2)C(=O)N(C)C1=O,-0.07%
18,CN1CCN(Cc2cn(C)c3ccccc23)CC1CCO (configuration not stated),10.6%
19,COc1ccc(N2C(=O)/C(=C/c3ccc(N(C)C)o3)C(=O)NC2=S)cc1,92% (active)

row,SMILES,fluorescence artifact activation
1,CC(C)c1ccc(N2C(=O)NC(=O)/C(=C/C=C/c3ccco3)C2=O)cc1,-0.06%
2,COC(=O)C1=C(c2cccc(OC)c2OC)C[C@@H]2CC[C@H]1N2C(=O)NCc1ccco1,1.08%
3,O=c1[nH]c(=O)n(-c2ccccc2)c(O)c1/C=C/C=Nc1ccccc1,0.01%
4,COc1ccccc1N1C(=O)NC(=O)/C(=C/c2ccc3c4c(cccc24)CC3)C1=O,0.07%
5,O=C1NC(=O)C(=Cc2cn(CCOc3ccc4c(c3)OCO4)c3ccccc23)C(=O)N1,1.05%
6,C#C[C@]1(O)CC[C@H]2[C@@H]3CCC4=Cc5nc6nc7ccccc7n6cc5C[C@]4(C)[C@H]3CC[C@@]21C,0.16%
7,CCC1(C)OC(c2ccccc2)=C/C(=C/C=C2C(=O)NC(=O)NC2=O)O1 (configuration not stated),4.44%
8,CCOC(=O)c1cc(CC)sc1/N=C/c1c(O)[nH]c(=S)[nH]c1=O,1.47%
9,CN1C[C@H](CO)C=C2c3cccc4[nH]cc(c34)C[C@H]21,0.35%
10,CCn1c(O)c(C=Nc2ccc(N3CCOCC3)cc2)c(=O)n(CC)c1=S,23.9% (active)
11,CCCCC(=O)N/N=C/c1c(O)n(CC)c(=S)n(CC)c1=O,0.21%
12,O=C(CN1CCN(c2ccccc2F)CC1)Nc1cccnc1Cl,6.53%
13,CCN(CC)CCCOC(=O)C(OC(C)C)(c1ccccc1)c1ccccc1,17.1% (active)
14,Cc1cc2c(C(F)(F)F)cc(=O)oc2c2c1NCCC2,26.6% (active)
15,CN1C(=O)C(=Cc2ccc(N3CCOCC3)o2)C(=O)N(C)C1=S,0.02%
16,C[C@]12CCC3C(CC[C@H]4C[C@@H](O)[C@H](O)C[C@]34C)C1CC[C@@H]2O (some centres not stated),4.4%
17,O=c1[nH]c(=S)n(-c2ccc(Br)cc2)c(O)c1C=Nc1ccc(N2CCOCC2)cc1,0.07%
18,COC(=O)[C@H]1C[C@@H]1[C@H](NP(=O)(c1ccccc1)c1ccccc1)c1ccccc1,0.01%
19,Cc1cccc(-n2c(O)c(/C=C/C=Nc3ccccc3)c(=O)[nH]c2=O)c1,59.9% (active)
